In the library only some 2.8% were active in any assay of this set; here they are far more common.
PP1 counter – counter-screen for PP5 inhibitors: inhibitors of human PP1-alpha; 320,000 tested, 0.9% active; P62136; purified PP1alpha, OMFP fluorescence; inhibition, % at 6.7 µM;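 active = inhibition above the mean inhibition of all tested compounds plus 3 SD, computed separately for each screening campaign, cut at about 15% in these data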
Target sequence (P62136 whole entry, looked up): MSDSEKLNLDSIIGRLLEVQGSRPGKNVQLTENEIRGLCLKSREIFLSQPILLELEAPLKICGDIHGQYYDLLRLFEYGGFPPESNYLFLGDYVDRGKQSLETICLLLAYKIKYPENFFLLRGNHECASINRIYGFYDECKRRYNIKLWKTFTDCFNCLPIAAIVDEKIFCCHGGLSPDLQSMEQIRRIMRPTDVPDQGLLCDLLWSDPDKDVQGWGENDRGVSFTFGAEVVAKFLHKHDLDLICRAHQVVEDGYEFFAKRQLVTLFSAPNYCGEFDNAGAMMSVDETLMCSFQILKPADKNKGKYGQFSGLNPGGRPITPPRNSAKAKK
pCIP destab – compounds decreasing mouse p/CIP protein stability; Q05BA5; F442A p/CIP-EGFP cells, EGFP fluorescence, 16 h; decrease of EGFP signal, % at 10 µM; 290,000 tested, 0.01% active; AID 1984;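 active = EGFP signal decrease of at least 30% at 10 µM or well 3 SD below plate mean, unless failing retest; inactive = the rest, including hits failing retest or dose response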
UBC13 inh – blocks human UBC13 polyubiquitin chain formation. 330,000 tested, 0.47% active. TR-FRET. inhibition, % at 20 µM. P61088. AID 485273; in the data active = inhibition above about 45%, passing the limit was not always enough; inconclusive = no clear call, values can overlap the other calls
Target sequence (P61088 whole entry, looked up): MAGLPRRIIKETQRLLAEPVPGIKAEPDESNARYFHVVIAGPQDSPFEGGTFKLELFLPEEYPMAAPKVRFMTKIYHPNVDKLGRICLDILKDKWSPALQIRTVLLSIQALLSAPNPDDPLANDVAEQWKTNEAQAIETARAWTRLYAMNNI
AI-2 QS mod – Vibrio harveyi AI-2 quorum sensing modulation | Vibrio harveyi JMH597 AI-2 luminescence/OD600 ratio, 9 h; hits give low values; strain lacks LuxN and CqsS sensors; 0 = neutral-control median | activity change, % at 7.5 µM | 300,000 tested, 0.4% active | AID 2094; in the data active = activity change below about -75%, passing the limit was not always enough; inconclusive = no clear call, values can overlap the other calls;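 also: luminescence divided by OD600 gain over 9 h not by final OD600 alone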
T cruzi inh – T. cruzi replication inhibition. inhibition, % (concentration not given with the values). AID 1885. 300,000 tested, 1.4% active. T. cruzi beta-gal in NIH3T3, luminescence, 90 h;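 active = mean inhibition across valid replicates above about 55%, limit read from the data; inconclusive = mean below that limit but half or more replicates reach it; inactive = mean below it, under half of replicates reach it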;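 also: signal also drops with host cell toxicity which is not excluded here; higher percent means less beta-gal luminescence so fewer parasites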
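compound dosing = single 50 nL compound addition per well in DMSO | material = NIH/3T3 host cells with β-galactosidase reporter T. cruzi | input = 5,000 host fibroblasts per well | timing = ≥90 h infection period, 3 h prior cell attachment | read-out basis = percent inhibition of parasite-derived β-gal signal | detection = GalScreen β-gal luminescence, detergent lysis, 60 min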
Large screens that a line does not name were inactive.

Cc1ccccc1C(=O)Nc1nnc(-c2ccc(F)cc2)o1	AI-2 QS mod -82
COc1ccc(CNCCc2ccc(Cl)cc2)cc1OCc1ccccc1	T cruzi inh 70
CCOc1ccc(N=c2cc(-c3ccc(OC)cc3)oc3ccccc23)cc1	T cruzi inh 57
O=[N+]([O-])c1nn(-c2ccccc2)n(O)c1=NC1CCN(Cc2ccccc2)CC1	T cruzi inh 76.7
COc1cc(OC)c(OC)cc1/C=C1\CC(C)C/C(=C\c2cc(OC)c(OC)cc2OC)C1=O (stereo unspecified)	T cruzi inh 59 (no result: UBC13 inh)
O=C(N/N=C/c1ccc(-c2ccccc2[N+](=O)[O-])o1)c1cncc(Br)c1	none
CCn1cc(C(=O)NCC(C)C)c(=O)c2cc(F)c(N3CCN(C(=O)c4ccco4)CC3)cc21	none
O=C(Nc1ccc(S(=O)(=O)N2CCOCC2)cc1)c1ccc([N+](=O)[O-])cc1Cl	T cruzi inh 73
COc1ccccc1NC(=O)/C=C1\SCC(=O)N1C	T cruzi inh 70.8
CCOc1ccc(-n2c(-c3ccccc3)nnc2-c2ccccc2)cc1	PP1 counter 16
COc1ccc(Cl)cc1C(=O)NNC(=O)CCNS(=O)(=O)c1ccccc1	none (no result: PP1 counter, pCIP destab, AI-2 QS mod, T cruzi inh)
Cc1ccc(S(=O)(=O)Nc2cccc(-c3ccc(N4CCCCCC4)nn3)c2)cc1C	PP1 counter 17
Cc1ccc(C)c(NC(=O)CSc2nnc(NC(=O)C3CC3)s2)c1	none
CSc1cccc(CN2CCCC(CNC(=O)c3ccc(F)cc3)C2)c1 (stereo unspecified)	none
Cc1ccccc1-c1nc2cc(N)ccc2o1	none
COc1cc(CN2CCCC(C(=O)c3ccccc3SC)C2)cc(OC)c1 (stereo unspecified)	T cruzi inh 68
CC(C)(C)N1OC2CC1c1nc3ccccc3n1C2 (stereo unspecified)	none
O=C(CCN1C(=O)c2cccc3cccc(c23)C1=O)Nc1ccccc1	none
CCOc1cc(CN2CCCC(CNC(=O)c3ccc(F)cc3)C2)ccc1OC (stereo unspecified)	T cruzi inh 61
C[C@@H]1CN([C@@H](C)CO)C(=O)c2cccc(NC(=O)Nc3ccccc3)c2O[C@H]1CN(C)C(=O)Nc1cccc2ccccc12	none (no result: PP1 counter, pCIP destab, AI-2 QS mod, T cruzi inh)
CCc1ccc(-c2cc(C(=O)N/N=C/c3ccco3)[nH]n2)cc1	none
O=C1[C@@H]2Cc3c([nH]c4ccccc34)C(c3cccc(Br)c3)N2C(=O)CN1C1CCN(Cc2ccccc2)CC1 (stereo partly specified)	T cruzi inh 65
Cc1ccc([N+](=O)[O-])cc1S(=O)(=O)Nc1cccc(-c2ccc(N3CCCC3)nn2)c1	none (no result: pCIP destab)
COc1ccc2c(c1)c(CC(=O)Nc1nnc(C3CC3)s1)c(C)n2C(=O)c1ccc(Cl)cc1	PP1 counter 15, T cruzi inh 57
CCn1nc(C)c(NC(=O)/C=C/c2ccc(OC)c(COc3ccc(Cl)cc3Br)c2)c1C	T cruzi inh 55
CCn1c(SCC(=O)N2CCC(C)CC2)nc2c1c(=O)n(C)c(=O)n2C	none
CCCCCCCC(=O)N/N=C(\C)c1ccc(N)cc1	none
O=[N+]([O-])c1cc2c(cc1/C=N\NS(=O)(=O)c1ccccc1)OCO2	none
CC(C)C(NS(=O)(=O)c1ccccc1)C(=O)N1CCN(C(=O)c2ccco2)CC1 (stereo unspecified)	none
Cc1nn(-c2ccccc2)c(N)c1Sc1ccc([N+](=O)[O-])cc1	none
Cc1cccc(NC(=O)c2nc[nH]c2C(=O)N[C@@H](CCCCNC(=O)OC(C)(C)C)C(=O)OC(C)(C)C)c1	T cruzi inh 62.0
Cc1cc(C)c(NC(=O)CNC(=O)COC(=O)/C=C/c2cccs2)c(C)c1	none (no result: pCIP destab)
O=C(N[C@@H](Cc1ccccc1)C(=O)OCc1ccccc1)c1nc[nH]c1C(=O)NC(c1ccccc1)c1ccccc1	PP1 counter 17.1
C#CCOCCOCCOCCNc1nc(N2CCN(C(=O)CCCCCCCCCCNC(=O)[C@H]([C@@H](C)CC)n3cc(CCCCN=C(N)N)nn3)CC2)nc(N2CCN(C(=O)CCCCCCCCCCNC(=O)[C@H](CCCN=C(N)N)n3cc(C[C@@H](C)CC)nn3)CC2)n1	PP1 counter 68, UBC13 inh 129 (no result: pCIP destab, AI-2 QS mod, T cruzi inh)
Cc1ccc2ccc(C(Nc3ccccn3)c3ccccc3)c(O)c2n1 (stereo unspecified)	none
CCN(Cc1ccccc1)Cc1ccc(OCc2ccccc2)c(OC)c1	none
O=[N+]([O-])c1cccc(C(=Nc2ccccc2Cl)NO)c1	AI-2 QS mod -90.9
CCOc1ccc(S(=O)(=O)c2c[nH]c3ccccc3c2=O)cc1	AI-2 QS mod -85
CCOc1cc(CNCCc2ccc(S(N)(=O)=O)cc2)ccc1OCc1ccccc1	none (no result: UBC13 inh)
NS(=O)(=O)c1cccc(NC(=O)c2ccc(NS(=O)(=O)c3cccc([N+](=O)[O-])c3)cc2)c1	none (no result: PP1 counter, pCIP destab, AI-2 QS mod, T cruzi inh)
CCOc1ccccc1C1c2[nH]c3ccccc3c2C[C@H]2C(=O)N(C3CCN(Cc4ccccc4)CC3)CC(=O)N12 (stereo partly specified)	T cruzi inh 62 (no result: PP1 counter)
OCCNc1ncnc2c1c(-c1ccccc1)c(-c1ccccc1)n2Cc1ccco1	none
COc1cc(OC)c(OC)cc1CN1CCCC(C(=O)c2ccccc2SC)C1 (stereo unspecified)	T cruzi inh 56
CCCn1c(NC(=O)c2ccc(C)cc2)nc2ccccc21	none
CC(C)[C@H]1C(=O)Nc2ccccc2N1C(=O)N[C@@H](Cc1ccccc1)C(=O)N[C@@H](Cc1ccccc1)C(=O)O	none
COc1cc([N+](=O)[O-])cc(/C=N/NC(=O)c2cncc(Br)c2)c1O	none
Cc1ccc(Sc2ccc(CN3CCCC3)cc2[N+](=O)[O-])cc1	T cruzi inh 88.4
Cc1ccc(CCNC(=O)CN2C(=O)COc3ccc(S(=O)(=O)N4CCCCC4)cc32)cc1	none
COc1ccc(-c2nc(CS(=O)CC(=O)N3CCN(C)CC3)c(C)o2)cc1 (stereo unspecified)	none
COc1ccc(CN2CCN(Cc3nc4ccccc4s3)CC2CCO)c(C)c1C (stereo unspecified)	T cruzi inh 61
Cc1ccccc1C(=O)NCC(=O)N1CCN(C/C=C/c2ccccc2)CC1	none (no result: PP1 counter, pCIP destab, AI-2 QS mod, T cruzi inh)
CCCCCCCCCC(=O)N/N=C(\C)c1cccnc1	T cruzi inh 62
c1ccc(Nc2ccc3c4c(cccc24)CC3)cc1	T cruzi inh 64.5
O=C(Nc1ccccc1C(=O)Nc1nnc(C(F)(F)F)s1)c1ccccc1	T cruzi inh 59
CN(C)CC(C(=O)c1ccccc1)c1ccccc1 (stereo unspecified)	T cruzi inh 58
CCOC(=O)C1=C(CSc2nc3c(cc2C#N)CN(C)CC3)OC(N)=C(C#N)C1c1ccccc1 (stereo unspecified)	PP1 counter 17
O=C(Cc1ccccc1)Nc1cccc(N2C(=O)C=CC2=O)c1	AI-2 QS mod -88 (no result: UBC13 inh)
O=C(NCc1ccco1)C(c1ccccc1F)N(Cc1cccnc1)C(=O)Cn1nnc2ccccc21 (stereo unspecified)	T cruzi inh 66
S=c1nc[nH]c2nc[nH]c12	AI-2 QS mod -154, T cruzi inh inconclusive

From PubChem BioAssay
